According to ChEMBL document CHEMBL2380209, “Synthesis and pharmacological characterization of 4-substituted-2-aminobicyclo[3.1.0]hexane-2,6-dicarboxylates: identification of new potent and selective metabotropic glutamate 2/3 receptor agonists” (J Med Chem, 2013):

Tests used:
[1] = target: T1, Metabotropic glutamate receptor 6 (Homo sapiens, UniProt O15303); assay: Agonist activity at human mGlu6 receptor expressed in golden Syrian hamster AV12 cells coexpressing EAAT1 after 20 mins by FLIPR assay; format: cell-based
[2] = target: T2, Metabotropic glutamate receptor 3 (Homo sapiens, UniProt Q14832); assay: Agonist activity at human mGlu3 receptor expressed in golden Syrian hamster AV12 cells coexpressing EAAT1 after 20 mins by HTRF assay; format: cell-based
[3] = target: Metabotropic glutamate receptor 8 (Homo sapiens, UniProt O00222); assay: Agonist activity at human mGlu8 receptor expressed in golden Syrian hamster AV12 cells coexpressing EAAT1 after 20 mins by FLIPR assay; format: cell-based
[4] = target: T3, Metabotropic glutamate receptor 2 (Homo sapiens, UniProt Q14416); assay: Agonist activity at human mGlu2 receptor expressed in golden Syrian hamster AV12 cells coexpressing EAAT1 after 20 mins by HTRF assay; format: cell-based
[5] = target: T2, Metabotropic glutamate receptor 3; assay: Antagonist activity at human mGlu3 receptor expressed in golden Syrian hamster AV12 cells coexpressing EAAT1 assessed as inhibition of forskolin-stimulated cAMP production after 20 mins by HTRF assay; format: functional, cell-based
[6] = target: T3, Metabotropic glutamate receptor 2; assay: Antagonist activity at human mGlu2 receptor expressed in golden Syrian hamster AV12 cells coexpressing EAAT1 assessed as inhibition of forskolin-stimulated cAMP production after 20 mins by HTRF assay; format: functional, cell-based
[7] = target: T1, Metabotropic glutamate receptor 6; assay: Agonist activity at human mGlu6 receptor expressed in golden Syrian hamster AV12 cells coexpressing EAAT1 assessed as inhibition of forskolin-stimulated cAMP production after 20 mins by FLIPR assay
[8] = target: T1, Metabotropic glutamate receptor 6; assay: Antagonist activity at human mGlu6 receptor expressed in golden Syrian hamster AV12 cells coexpressing EAAT1 assessed as inhibition of forskolin-stimulated cAMP production after 20 mins by FLIPR assay relative to control; format: functional, cell-based
[9] = Clearance in Sprague-Dawley rat at 3 mg/kg, iv up to 24 hrs by LC/MS/MS analysis; format: ADME, organism-based; design: dose 3 mg/kg, route intravenous; details: in vivo
Procedure, shortened: (§1)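 Fasted male Sprague Dawley rats (~250 g) were dosed with an aqueous solution adjusted to pH 7-7.5 with NaOH, by oral gavage (1, 3, 10 mg/kg) or intravenously (3 mg/kg). Serial jugular-catheter blood samples (11-12 per rat) went into EDTA tubes over 24 h. Plasma was extracted by SPE with an analog internal standard and run on an anion-exchange HPLC column, SRM m/z 204.1 > 77.1. Parameters came from noncompartmental analysis and are reported as means.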

[10] = Tmax in Sprague-Dawley rat at 3 mg/kg, po by LC/MS/MS analysis; format: ADME, organism-based; design: dose 3 mg/kg, route oral; details: in vivo; procedure, shortened: as §1
[11] = Oral bioavailability in Sprague-Dawley rat at 3 mg/kg up to 24 hrs by LC/MS/MS analysis; format: ADME, organism-based; details: in vivo; procedure, shortened: as §1
[12] = Half life in Sprague-Dawley rat at 1 mg/kg, po by LC/MS/MS analysis; format: ADME, organism-based; design: dose 1 mg/kg, route oral; details: in vivo; procedure, shortened: as §1
[13] = AUC (0 to 24 hrs) in Sprague-Dawley rat at 1 mg/kg, po by LC/MS/MS analysis; format: ADME, organism-based; design: time < 24 hr, dose 1 mg/kg, route oral; details: plasma; procedure, shortened: as §1
[14] = Cmax in Sprague-Dawley rat at 3 mg/kg, po up to 24 hrs by LC/MS/MS analysis; format: ADME, organism-based; design: dose 3 mg/kg, route oral; details: in vivo; procedure, shortened: as §1
[15] = Half life in Sprague-Dawley rat at 3 mg/kg, iv by LC/MS/MS analysis; format: ADME, organism-based; design: dose 3 mg/kg, route intravenous; details: in vivo; procedure, shortened: as §1
[16] = Cmax in Sprague-Dawley rat at 1 mg/kg, po up to 24 hrs by LC/MS/MS analysis; format: ADME, organism-based; design: dose 1 mg/kg, route oral; details: in vivo; procedure, shortened: as §1
[17] = Tmax in Sprague-Dawley rat at 3 mg/kg, iv by LC/MS/MS analysis; format: ADME, organism-based; design: dose 3 mg/kg, route intravenous; details: in vivo; procedure, shortened: as §1
[18] = AUC (0 to 24 hrs) in Sprague-Dawley rat at 10 mg/kg, po by LC/MS/MS analysis; format: ADME, organism-based; design: time < 24 hr, dose 10 mg/kg, route oral; details: plasma; procedure, shortened: as §1
[19] = AUC (0 to 24 hrs) in Sprague-Dawley rat at 3 mg/kg, po by LC/MS/MS analysis; format: ADME, organism-based; design: time < 24 hr, dose 3 mg/kg, route oral; details: plasma; procedure, shortened: as §1
[20] = Half life in Sprague-Dawley rat at 3 mg/kg, po by LC/MS/MS analysis; format: ADME, organism-based; design: dose 3 mg/kg, route oral; details: in vivo; procedure, shortened: as §1
[21] = Tmax in Sprague-Dawley rat at 1 mg/kg, po by LC/MS/MS analysis; format: ADME, organism-based; design: dose 1 mg/kg, route oral; details: in vivo; procedure, shortened: as §1
[22] = Tmax in Sprague-Dawley rat at 10 mg/kg, po by LC/MS/MS analysis; format: ADME, organism-based; design: dose 10 mg/kg, route oral; details: in vivo; procedure, shortened: as §1
Rattus norvegicus [23] = assay: Neurotoxicity in Sprague-Dawley rat assessed as impairment of motor coordination at 3 to 10 mg/kg, po administered 2 hrs prior to test by rotarod test; format: toxicity, organism-based; design: dose 3-10 mg/kg, route oral; details: in vivo
Procedure, shortened: (§2)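 Rats were trained to stay on a 4 rpm rotorod for 1 min, with up to four attempts, and were retested 30-60 min later; failures were excluded. Trained rats (8/group) received oral aqueous solution (3, 10 or 30 mg/kg) or vehicle and were retested 120 min later, scored as seconds on the rotorod. One-way ANOVA with Dunnett's test was run against vehicle.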

[24] = Initial plasma concentration in Sprague-Dawley rat at 3 mg/kg, iv by LC/MS/MS analysis; format: ADME, organism-based; design: dose 3 mg/kg, route intravenous; procedure, shortened: as §1
[25] = Volume of distribution at steady state in Sprague-Dawley rat at 3 mg/kg, iv up to 24 hrs by LC/MS/MS analysis; format: ADME, organism-based; design: dose 3 mg/kg, route intravenous; details: in vivo, read-out: Vdss; procedure, shortened: as §1
[26] = Half life in Sprague-Dawley rat at 10 mg/kg, po by LC/MS/MS analysis; format: ADME, organism-based; design: dose 10 mg/kg, route oral; details: in vivo; procedure, shortened: as §1
[27] = AUC (0 to 24 hrs) in Sprague-Dawley rat at 3 mg/kg, iv by LC/MS/MS analysis; format: ADME, organism-based; design: time < 24 hr, dose 3 mg/kg, route intravenous; details: plasma; procedure, shortened: as §1
Rattus norvegicus [28] = assay: Neurotoxicity in Sprague-Dawley rat assessed as impairment of motor coordination at 30 mg/kg, po administered 2 hrs prior to test by rotarod test; format: toxicity, organism-based; design: dose 30 mg/kg, route oral; details: in vivo; procedure, shortened: as §2
[29] = Cmax in Sprague-Dawley rat at 10 mg/kg, po up to 24 hrs by LC/MS/MS analysis; format: ADME, organism-based; design: dose 10 mg/kg, route oral; details: in vivo; procedure, shortened: as §1
Rattus norvegicus [30] = assay: Antipsychotic activity in po dosed Sprague-Dawley rat assessed as decrease in PCP-elicited ambulations administered 2 hrs prior to test measured for 60 mins; format: functional

T1 sequence (O15303 whole entry): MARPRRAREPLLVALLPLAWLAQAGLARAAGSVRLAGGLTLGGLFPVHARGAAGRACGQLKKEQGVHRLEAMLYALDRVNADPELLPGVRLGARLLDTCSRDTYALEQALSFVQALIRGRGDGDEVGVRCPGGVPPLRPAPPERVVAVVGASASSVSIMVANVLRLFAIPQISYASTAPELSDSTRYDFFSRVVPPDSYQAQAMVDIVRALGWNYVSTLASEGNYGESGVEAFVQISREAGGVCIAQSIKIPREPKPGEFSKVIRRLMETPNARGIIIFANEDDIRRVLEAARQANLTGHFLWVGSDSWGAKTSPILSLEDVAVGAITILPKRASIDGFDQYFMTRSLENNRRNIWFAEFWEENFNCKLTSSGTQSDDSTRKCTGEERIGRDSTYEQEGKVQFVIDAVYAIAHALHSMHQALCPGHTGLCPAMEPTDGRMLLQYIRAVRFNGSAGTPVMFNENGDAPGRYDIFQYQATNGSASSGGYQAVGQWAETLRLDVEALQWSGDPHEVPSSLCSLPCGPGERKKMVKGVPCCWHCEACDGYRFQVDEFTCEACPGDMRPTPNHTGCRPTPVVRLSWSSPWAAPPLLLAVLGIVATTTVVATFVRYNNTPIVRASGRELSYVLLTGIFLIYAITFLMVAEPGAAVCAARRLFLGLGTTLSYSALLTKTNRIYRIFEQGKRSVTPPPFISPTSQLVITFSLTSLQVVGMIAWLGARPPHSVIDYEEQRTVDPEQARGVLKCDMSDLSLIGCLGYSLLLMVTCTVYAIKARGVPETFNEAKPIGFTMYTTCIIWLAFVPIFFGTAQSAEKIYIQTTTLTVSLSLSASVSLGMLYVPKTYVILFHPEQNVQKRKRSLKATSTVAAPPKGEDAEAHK
T3 sequence (Q14416 whole entry): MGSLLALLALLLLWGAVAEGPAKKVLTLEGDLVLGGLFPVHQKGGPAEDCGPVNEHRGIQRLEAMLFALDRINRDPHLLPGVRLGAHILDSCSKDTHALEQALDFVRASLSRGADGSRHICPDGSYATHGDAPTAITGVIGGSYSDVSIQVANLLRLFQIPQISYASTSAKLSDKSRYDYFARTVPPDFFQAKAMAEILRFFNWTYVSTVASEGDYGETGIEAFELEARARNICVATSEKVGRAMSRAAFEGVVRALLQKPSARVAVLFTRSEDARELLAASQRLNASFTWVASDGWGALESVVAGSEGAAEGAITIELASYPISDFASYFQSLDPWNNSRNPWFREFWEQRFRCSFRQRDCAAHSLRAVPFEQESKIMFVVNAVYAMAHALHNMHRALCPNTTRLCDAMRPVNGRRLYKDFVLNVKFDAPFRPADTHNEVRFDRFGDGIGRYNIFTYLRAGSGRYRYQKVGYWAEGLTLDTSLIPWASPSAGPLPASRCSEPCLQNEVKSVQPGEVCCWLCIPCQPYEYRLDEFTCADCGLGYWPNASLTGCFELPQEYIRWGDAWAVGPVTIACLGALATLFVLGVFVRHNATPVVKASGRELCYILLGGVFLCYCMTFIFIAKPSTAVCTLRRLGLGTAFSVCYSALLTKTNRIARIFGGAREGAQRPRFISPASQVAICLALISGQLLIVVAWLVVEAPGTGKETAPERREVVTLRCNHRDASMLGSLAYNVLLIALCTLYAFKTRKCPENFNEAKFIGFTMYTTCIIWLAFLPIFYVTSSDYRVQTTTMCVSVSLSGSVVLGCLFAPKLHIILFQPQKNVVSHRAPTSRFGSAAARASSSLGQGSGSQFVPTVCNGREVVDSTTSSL
Chain of Metabotropic glutamate receptor 8 (O00222 whole entry): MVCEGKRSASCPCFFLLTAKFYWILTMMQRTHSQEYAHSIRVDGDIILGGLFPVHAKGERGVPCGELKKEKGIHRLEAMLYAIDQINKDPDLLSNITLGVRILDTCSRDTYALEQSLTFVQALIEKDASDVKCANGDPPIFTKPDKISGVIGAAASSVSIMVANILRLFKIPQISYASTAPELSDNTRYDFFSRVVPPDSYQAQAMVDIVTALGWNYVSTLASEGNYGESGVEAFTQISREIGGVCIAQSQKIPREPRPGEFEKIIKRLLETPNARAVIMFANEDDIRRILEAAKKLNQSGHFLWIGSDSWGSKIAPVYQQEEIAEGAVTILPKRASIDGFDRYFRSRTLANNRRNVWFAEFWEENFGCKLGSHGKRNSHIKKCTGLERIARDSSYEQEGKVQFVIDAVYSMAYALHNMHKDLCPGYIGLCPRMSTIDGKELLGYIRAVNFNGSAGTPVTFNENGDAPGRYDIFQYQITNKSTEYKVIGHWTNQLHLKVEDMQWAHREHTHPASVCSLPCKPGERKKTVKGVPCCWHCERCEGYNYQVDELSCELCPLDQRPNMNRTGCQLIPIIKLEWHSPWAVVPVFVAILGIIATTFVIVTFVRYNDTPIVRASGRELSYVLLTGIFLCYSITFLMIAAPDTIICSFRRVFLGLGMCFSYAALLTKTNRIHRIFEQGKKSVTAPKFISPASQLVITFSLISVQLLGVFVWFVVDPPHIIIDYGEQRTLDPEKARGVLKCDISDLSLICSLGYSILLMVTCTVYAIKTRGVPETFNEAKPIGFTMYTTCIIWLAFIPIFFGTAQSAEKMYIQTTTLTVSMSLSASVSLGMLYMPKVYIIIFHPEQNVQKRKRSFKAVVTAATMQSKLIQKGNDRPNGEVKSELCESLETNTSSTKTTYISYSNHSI
T2 sequence (Q14832 whole entry): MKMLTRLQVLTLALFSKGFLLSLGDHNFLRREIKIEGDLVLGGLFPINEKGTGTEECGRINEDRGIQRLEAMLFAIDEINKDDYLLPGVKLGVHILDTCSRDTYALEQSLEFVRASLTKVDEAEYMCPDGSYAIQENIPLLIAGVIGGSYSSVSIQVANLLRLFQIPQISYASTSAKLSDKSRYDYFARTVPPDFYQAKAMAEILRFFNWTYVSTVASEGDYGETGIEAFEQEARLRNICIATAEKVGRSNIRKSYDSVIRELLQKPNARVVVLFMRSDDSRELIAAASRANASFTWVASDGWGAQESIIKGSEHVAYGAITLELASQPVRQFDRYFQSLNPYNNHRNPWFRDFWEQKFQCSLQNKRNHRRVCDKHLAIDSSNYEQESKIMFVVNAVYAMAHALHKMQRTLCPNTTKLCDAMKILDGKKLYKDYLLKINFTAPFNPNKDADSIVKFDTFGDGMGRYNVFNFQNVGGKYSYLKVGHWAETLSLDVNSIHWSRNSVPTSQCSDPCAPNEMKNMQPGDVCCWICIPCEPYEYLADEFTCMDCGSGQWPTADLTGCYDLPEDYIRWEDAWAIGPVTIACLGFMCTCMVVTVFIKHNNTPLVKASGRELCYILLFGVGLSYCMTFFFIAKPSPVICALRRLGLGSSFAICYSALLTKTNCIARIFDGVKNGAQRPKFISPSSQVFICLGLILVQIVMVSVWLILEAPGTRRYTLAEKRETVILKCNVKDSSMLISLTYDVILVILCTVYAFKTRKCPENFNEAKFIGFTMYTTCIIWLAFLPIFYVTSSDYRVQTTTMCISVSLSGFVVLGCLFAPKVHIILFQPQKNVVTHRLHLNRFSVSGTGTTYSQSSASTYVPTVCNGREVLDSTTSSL

N[C@@H]1C[C@@](N)(C(=O)O)[C@@H]2[C@@H](C(=O)O)[C@@H]21
EC50 [1]: 11.8 µM | EC50 [2]: 0.0571 µM | EC50 [3]: > 25 µM | EC50 [4]: 0.0479 µM

N[C@@]1(C(=O)O)C[C@@H](Sc2ccccc2)[C@H]2[C@H](C(=O)O)[C@H]21
IC50 [5]: 0.895 µM | EC50 [1]: 1.27 µM | IC50 [6]: 7.02 µM | EC50 [3]: > 25 µM

N[C@@]1(C(=O)O)C[C@@H](O)[C@H]2[C@H](C(=O)O)[C@H]21
EC50 [1]: 4.37 µM | EC50 [3]: > 25 µM | EC50 [4]: 0.0076 µM

CC(=O)N[C@@H]1C[C@@](N)(C(=O)O)[C@@H]2[C@@H](C(=O)O)[C@@H]21
IC50 [5]: 3.39 µM | EC50 [1]: 6.69 µM | IC50 [6]: 4.99 µM | EC50 [3]: > 25 µM

CC(=O)N[C@H]1C[C@@](N)(C(=O)O)[C@@H]2[C@@H](C(=O)O)[C@@H]21
EC50 [1]: 0.709 µM | EC50 [2]: 0.193 µM | EC50 [3]: 4.3 µM | EC50 [4]: 0.257 µM

C=C1C[C@@](N)(C(=O)O)[C@H]2[C@@H]1[C@@H]2C(=O)O
EC50 [7]: 0.267 µM | EC50 [2]: 0.0155 µM | EC50 [3]: 1.59 µM | EC50 [4]: 0.0013 µM | %max [8]: 100%

[N-]=[N+]=N[C@@H]1C[C@@](N)(C(=O)O)[C@@H]2[C@@H](C(=O)O)[C@@H]21
EC50 [1]: 0.78 µM | EC50 [2]: 0.0123 µM | EC50 [3]: 12.4 µM | EC50 [4]: 0.0082 µM

N[C@H]1C[C@@](N)(C(=O)O)[C@@H]2[C@@H](C(=O)O)[C@@H]21
EC50 [1]: 9.37 µM | EC50 [2]: 0.0249 µM | EC50 [3]: > 25 µM | EC50 [4]: 0.0212 µM

C[C@@H]1C[C@@](N)(C(=O)O)[C@@H]2[C@@H](C(=O)O)[C@@H]21
IC50 [5]: 3.42 µM | EC50 [1]: 7.54 µM | EC50 [3]: > 25 µM | EC50 [4]: 0.0636 µM

N[C@@]1(C(=O)O)CC(=O)[C@H]2[C@H](C(=O)O)[C@H]21
EC50 [7]: 1.38 µM | EC50 [2]: 0.00011 µM | EC50 [3]: 6.53 µM | EC50 [4]: 0.00016 µM | %max [8]: 100%

N[C@@]1(C(=O)O)C[C@@H](F)[C@H]2[C@H](C(=O)O)[C@H]21
clearance [9]: 14.8 mL/min/kg | Tmax [10]: 1.8 h | bioavailability [11]: 64.4% | half-life [12]: 2.7 h | EC50 [1]: 1.41 µM | AUC(0-t) at 24 h [13]: 2.79 µM·h | Cmax [14]: 3.94 µM | half-life [15]: 7.3 h | Cmax [16]: 0.713 µM | Tmax [17]: 0 h | AUC(0-t) at 24 h [18]: 23.6 µM·h | AUC(0-t) at 24 h [19]: 10.7 µM·h | half-life [20]: 3.5 h | Tmax [21]: 2.5 h | Tmax [22]: 2 h | Activity (Rattus norvegicus [23]): Non-toxic | EC50 [2]: 0.00024 µM | C0 [24]: 36.7 µM | Vd [25]: 1.25 L/kg | EC50 [3]: 11.5 µM | half-life [26]: 5.9 h | AUC(0-t) at 24 h [27]: 16.7 µM·h | EC50 [4]: 0.00056 µM | Activity (Rattus norvegicus [28]): Toxic | Cmax [29]: 7.94 µM | Activity (Rattus norvegicus [30]): Dose-dependent effect | ED50 (Rattus norvegicus [30]): 2.08 mg/kg

N[C@@]1(C(=O)O)CC[C@H]2[C@H](C(=O)O)[C@H]21
EC50 [1]: 3.36 µM | EC50 [2]: 0.0271 µM | EC50 [3]: > 25 µM

N[C@@]1(C(=O)O)C[C@H](Sc2ccccc2)[C@H]2[C@H](C(=O)O)[C@H]21
IC50 [5]: 3.37 µM | EC50 [1]: 3.25 µM | EC50 [3]: > 25 µM | EC50 [4]: 1.17 µM

[N-]=[N+]=N[C@H]1C[C@@](N)(C(=O)O)[C@@H]2[C@@H](C(=O)O)[C@@H]21
EC50 [7]: 1.89 µM | EC50 [2]: 0.0235 µM | EC50 [3]: 12 µM | EC50 [4]: 0.0122 µM | %max [8]: 100%

C[C@H]1C[C@@](N)(C(=O)O)[C@@H]2[C@@H](C(=O)O)[C@@H]21
EC50 [1]: 9.28 µM | EC50 [2]: 0.166 µM | EC50 [3]: > 25 µM | EC50 [4]: 0.0286 µM

N[C@@]1(C(=O)O)C[C@H](O)[C@H]2[C@H](C(=O)O)[C@H]21
EC50 [7]: 3.04 µM | EC50 [3]: > 25 µM | EC50 [4]: 0.0075 µM
